A selection: hits, their analogues and other compounds. The true share with any hit is near 4.7%.
FXN GAA850 act – activators of GAA850 frataxin (FXN) promoter; HEK293 lucGAA850 FXN promoter luciferase reporter, 24 h; percent of 10 µM SAHA response; activation, % at 6 µM; actives 0.56% (n = 360,000);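 active means activation above the average of all compounds screened plus 3 SD, cutoff fixed separately per campaign, cut at about 7.5% in these data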
MC4R antagonist – antagonists of human melanocortin 4 receptor (MC4R); MC4R-expressing cells, MTII-stimulated cAMP, LANCE TR-FRET; inhibition, % at 6.5 µM; actives 0.48% (n = 360,000);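 active means inhibition above its plate's cutoff, the mean of tested wells on that plate plus 3 SD, cut at about 29% in these data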
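Assay system: human MC4R-expressing U2OS cells; reagent: Melanotan II stimulation of cells; dosing: 6.5 µM single dose; timing: compound 30 min, challenge 1 h, detection 1 h; signal: TR-FRET cAMP assay; replicates: one well per compound, no replicates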
MC4R ag barr – human MC4R agonism via beta-arrestin; U2OS MC4R beta-arrestin complementation, luminescence; percent of melanotan II response, DMSO zero; activation, % at 8.9 µM; actives 0.98% (n = 360,000);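 active means activation above a per-plate cutoff, the mean activation of sample wells on that plate plus 3 SD, cut at about 8% in these data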
AHR activator – human AHR activation; P35869; AHR-responsive luciferase reporter cells, luminescence; activation, % at 5 µM; actives 2.5% (n = 320,000); AID 2796; in the data active means activation above about 47%
m5-HT2A agonist – agonists of mouse serotonin 5-HT2A receptor (HTR2A) | CHO-K1 mHTR2A beta-arrestin complementation, luminescence; percent of 30 µM serotonin response | activation, % at 7.6 µM | actives 0.66% (n = 360,000) | AID 624169;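 active means activation above a run cutoff, the mean activation of all tested compounds plus 3 SD, cut at about 14% in these data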
Target sequence (P35363 whole entry, looked up): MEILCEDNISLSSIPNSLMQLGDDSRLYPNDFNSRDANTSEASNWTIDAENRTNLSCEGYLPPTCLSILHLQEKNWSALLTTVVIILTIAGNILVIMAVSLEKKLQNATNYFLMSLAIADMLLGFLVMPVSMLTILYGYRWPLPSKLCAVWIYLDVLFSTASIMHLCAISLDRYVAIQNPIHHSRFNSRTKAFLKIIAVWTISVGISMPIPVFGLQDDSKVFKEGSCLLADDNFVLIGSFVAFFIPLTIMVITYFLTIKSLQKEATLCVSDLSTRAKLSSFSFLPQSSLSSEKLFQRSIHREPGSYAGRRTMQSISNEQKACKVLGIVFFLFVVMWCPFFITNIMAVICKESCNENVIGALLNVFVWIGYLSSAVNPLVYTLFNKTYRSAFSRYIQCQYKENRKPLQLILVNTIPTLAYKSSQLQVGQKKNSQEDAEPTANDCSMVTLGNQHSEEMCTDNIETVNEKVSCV
GAA30 FXN cntr – activates GAA30 frataxin promoter, counter-screen for GAA850 activators; shares compounds with FXN GAA850 act; HEK293 lucGAA30 FXN promoter luciferase, 24 h; DMSO = 0%, 5 µM ipriflavone = 100%; activation, % at 6 µM; actives 66% (n = 1,900); AID 588350;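 active means mean activation above the mean of solvent-only control wells plus 3 SD, cut at about 22% in these data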;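 further: counterscreen of GAA850 promoter hits where activity marks nonselective or luminescence artifacts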
GAA850 confirm – confirmation of GAA850 frataxin (FXN) promoter activators | shares compounds with FXN GAA850 act | HEK293 lucGAA850 FXN promoter luciferase reporter, 24 h; 100% = activation by SAHA | activation, % at 6 µM | actives 86% (n = 1,900) | AID 588351;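 active means mean activation above a set limit taken from the primary screen, cut at about 8% in these data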
A number is an active result; - = inactive; . = no result shown.

SMILES	FXN GAA850 act	MC4R antagonist	MC4R ag barr	AHR activator	m5-HT2A agonist	GAA30 FXN cntr	GAA850 confirm
OC12CCCCC1C(c1ccc3c(c1)OCO3)N(Cc1cccc(F)c1)CC2 (stereo not drawn)	11.7	-	-	.	-	-	12.7
Cc1cc(Cl)c2oc(C(=O)N(C)C3CCOC3)c(C)c2c1 (stereo not drawn)	9.8	-	-	-	-	98.0	37.5
Cc1n[nH]c(C)c1S(=O)(=O)N(CC(=O)NC1CCCC1)c1ccc(C(C)C)cc1	8.2	-	-	-	-	-	9.5
COc1ccnc(Oc2ccc3ccccc3c2)c1C#N	8.2	-	-	-	-	82.3	24.9
O=C(c1cccc(Cl)c1)N1CCC(=O)N([C@H](COCc2cccc(Cl)c2)Cc2ccccc2)CC1	.	.	.	.	-	.	.
Cn1nc(-c2ccc(C(=O)Nc3ccc(F)cc3)cc2)c2ccccc2c1=O	-	-	-	-	-	.	.
O=C(NCc1ccc2c(c1)OCO2)c1cccc2c1C(=O)N(C1CCCCC1)C2	-	-	-	-	-	.	.
Cn1nc(N)c2ncc(-c3ccc(Cl)cc3)nc21	9.7	-	-	.	-	98.5	30.1
CN(C)S(=O)(=O)c1cc(NC(=O)CSc2nn(-c3ccc(Cl)cc3)c(=S)s2)ccc1Cl	10.6	-	-	-	-	-	9.1
CCCCNc1ccc(C(F)(F)F)cc1S(=O)(=O)NCCc1ccc(F)cc1	11.9	-	-	.	-	33.0	17.3
C[C@H]1c2cccc(O)c2C(O)=C2C(=O)[C@]3(O)C(O)=C(C(N)=O)C(=O)[C@@H](N(C)C)C3[C@@H](O)C21 (stereo partly drawn)	16.0	-	-	-	-	-	-
Cn1c(N)c(C(=O)COC(=O)Cc2ccc(Cl)c(Cl)c2)c(=O)n(C)c1=O	-	-	-	-	-	.	.
Cc1ccc(O)c(N/C=C/C(=O)c2ccc(F)cc2)c1	11	-	-	-	-	-	25
C[C@H]1CN([C@@H](C)CO)C(=O)CCCn2cc(nn2)CO[C@@H]1CN(C)C(=O)Nc1cccc(F)c1	-	-	-	.	-	.	.
CCS(=O)(=O)N1Cc2ccccc2CC1C(=O)Nc1ccc(OC)c(OC)c1 (stereo not drawn)	-	-	-	-	-	.	.
COc1ccc(S(=O)(=O)N(C)C)cc1NC(=O)Cc1ccc(S(=O)(=O)N2CCOCC2)s1	-	-	-	.	-	.	.
Cn1ccsc1=NC(=O)c1ccc(S(C)(=O)=O)cc1	-	-	-	-	-	.	.
Cc1cccc(C)c1NC(=O)C1(C)CN(S(C)(=O)=O)CC(=O)N1Cc1ccco1 (stereo not drawn)	.	.	.	.	-	.	.
O=C(CSc1ccccc1F)Nc1ccc2c(c1)OCO2	-	-	-	-	-	.	.
O=C(Nc1ccc(Cl)c(Cl)c1)NC1CCS(=O)(=O)C1 (stereo not drawn)	-	-	-	-	-	.	.
OC[C@@H]1CN(Cc2ccc3c(c2)OCO3)C[C@H](n2cnc3c(NCc4ccc(F)cc4)ncnc32)O1	-	-	-	.	-	.	.
CC1CN(S(=O)(=O)c2cccc(C(=O)N3CCC(C(N)=O)CC3)c2)CC(C)O1 (stereo not drawn)	-	-	-	-	-	.	.
CCC(=O)c1ccc(OCc2ccccc2)c(OC)c1	7.8	-	-	-	-	101	38
Cc1ccc(S(=O)(=O)N2CCN(CC(=O)N(CC(C)C)c3c(N)n(CC(C)C)c(=O)[nH]c3=O)CC2)c(C)c1	-	-	-	-	-	.	.
COCCOC(=O)C1=C(C)NC(=O)NC1c1ccc(OC(=O)c2ccco2)c(OC)c1 (stereo not drawn)	13	-	-	-	-	33	10
SMILES	FXN GAA850 act	MC4R antagonist	MC4R ag barr	AHR activator	m5-HT2A agonist	GAA30 FXN cntr	GAA850 confirm
O=C(C=Cc1ccccn1)c1ccccc1O	8.5	-	-	.	-	-	26
CNc1nc(N)c([N+](=O)[O-])c(NCc2ccccc2)n1	16.9	-	-	-	-	87.0	31.9
CC(C)c1ccc(NC(=O)NN2CCOCC2)cc1	8.0	-	-	-	-	85	33
CCCCCCNC(=O)c1c(O)c2cccc3c2n(c1=O)CCC3	-	-	-	-	-	.	.
COc1cc(C2NC(=O)NC(C)=C2C(=O)OCc2ccccc2)ccc1O (stereo not drawn)	8.9	-	-	-	-	-	10
COc1ccc(-c2sc3cc(OC)c(OC)cc3c2-c2ccc(O)cc2)cc1	-	-	-	-	-	.	.
COc1cc(OC)c(OC)cc1CCC(C)NCCC(c1ccccc1)c1ccccc1 (stereo not drawn)	12.9	-	-	-	-	-	9.4
COc1ccc(N2C(=O)N3[C@H](c4ccc(Cl)cc4)[C@@H]4C(=O)N(C5CCCCC5)C(=O)[C@@H]4[C@]3(C)C2=O)cc1	14	-	-	-	-	-	-
CCOC(=O)C1=CN(Cc2ccco2)S(=O)(=O)N(C)C1c1ccc2ccccc2c1 (stereo not drawn)	-	-	-	.	-	.	.
O=C(NCCC1=CCCCC1)c1coc(=O)c(Br)c1	17	-	-	-	-	-	26
CCOC(CN=c1nc(N(C)C)ss1)OCC	8.2	-	-	.	-	-	10
Cc1ccc2nc(/C=C/c3cccc(F)c3)ccc2c1	9.5	-	-	47.5	-	101.4	30.1
CC(C)(CNS(=O)(=O)c1ccc2ccccc2c1)N1CCOCC1	-	-	-	-	-	.	.
CS(=O)(=O)N1CCN(c2nnc(-c3ccccc3)c3ccccc23)CC1	-	-	-	-	-	.	.
Cc1cccc(NC(=O)Nc2ccc(C#N)cc2)n1	20	-	-	-	-	103	105
O=C(NCCc1ccccc1)C1COc2ccccc2O1 (stereo not drawn)	-	-	-	-	-	.	.
COc1ccc(CCN(C)C(=O)CCc2nnc(-c3ccccc3)o2)cc1OC	9.3	-	-	-	-	110	31
Nc1nc(N)nc(-c2cc([N+](=O)[O-])ccc2O)n1	16.7	-	-	-	-	69.0	51.5
CC1=C(C(=O)N(C)C)CC(CC(=O)NCCCCc2ccccc2)C(=O)N1Cc1ccc(F)cc1 (stereo not drawn)	-	-	-	.	-	.	.
O=C(OCCCOC(=O)c1ccc(O)cc1)c1ccc(O)cc1	-	-	-	.	-	.	.

Screening data deposited in PubChem BioAssay by The Scripps Research Institute Molecular Screening Center.
